Screening results deposited in PubChem BioAssay by several laboratories.
Shown are actives, neighbours in structure and some others; about 3.7% of the full set was active somewhere.
Myeloid diff 2: induction of myeloid progenitor differentiation, primary screen, cell-based, flow cytometry, MLPCN library; actives 1% (n = 360,000); ER-HoxA9 myeloid progenitors, lysozyme-GFP differentiation; calls only at 10 µM;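 active means normalized GFP-positive differentiation at or above the plate's own cutoff, the solvent-only control mean plus 3 SD; inconclusive means no clear call, values can overlap the other calls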;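 further: cells exposed to compound for four days before flow analysis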
EBI2 antag: EBI2 receptor antagonists, beta-arrestin recruitment, primary screen, cell-based, luminescence, 7a,25-OHC stimulation, uHTS; G-protein coupled receptor 183 (Homo sapiens), P32249; 7a,25-OHC stimulated; inhibition, % at 5 µM; actives 0.81% (n = 360,000); in the data active means inhibition above about 38%;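 further: enzyme fragment complementation signal reports receptor beta-arrestin coupling in cells; 0% = agonist plus DMSO wells and 100% = wells without agonist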
Target sequence (P32249 whole entry, looked up, the tested form may be a part): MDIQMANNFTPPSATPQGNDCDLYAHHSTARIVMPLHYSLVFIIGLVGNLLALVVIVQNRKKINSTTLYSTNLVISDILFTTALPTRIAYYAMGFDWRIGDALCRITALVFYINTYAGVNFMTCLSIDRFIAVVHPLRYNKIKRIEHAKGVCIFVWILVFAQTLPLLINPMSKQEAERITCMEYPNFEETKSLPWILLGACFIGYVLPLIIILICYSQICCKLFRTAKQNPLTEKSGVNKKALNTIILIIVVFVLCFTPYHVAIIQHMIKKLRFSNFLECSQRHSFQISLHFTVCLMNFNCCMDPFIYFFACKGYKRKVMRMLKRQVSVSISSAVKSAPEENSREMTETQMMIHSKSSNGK
MC4R antagonist: MC4R antagonists of cAMP signaling, primary screen, cell-based, TR-FRET, antagonist arm of biased-ligand search. Melanocortin receptor 4 (Homo sapiens), P32245. MC4R-expressing cells, MTII-stimulated cAMP, LANCE TR-FRET. inhibition, % at 6.5 µM. actives 0.48% (n = 360,000). AID 540295, 2011;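 active means inhibition above its plate's cutoff, the mean of tested wells on that plate plus 3 SD, cut at about 29% in these data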;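 further: 0% = Melanotan II alone and 100% = Melanotan II plus saturating MCL0020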
Target sequence (P32245 whole entry, looked up): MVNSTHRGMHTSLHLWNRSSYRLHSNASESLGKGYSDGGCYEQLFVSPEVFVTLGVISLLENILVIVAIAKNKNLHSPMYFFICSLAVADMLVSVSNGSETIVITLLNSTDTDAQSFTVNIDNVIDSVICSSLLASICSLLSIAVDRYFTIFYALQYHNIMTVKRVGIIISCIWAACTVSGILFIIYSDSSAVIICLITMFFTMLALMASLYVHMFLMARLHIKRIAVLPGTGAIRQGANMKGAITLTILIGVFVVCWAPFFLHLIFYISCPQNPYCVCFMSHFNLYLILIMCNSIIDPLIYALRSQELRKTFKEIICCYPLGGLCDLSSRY
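system = U2OS cells with stable human MC4R expression | also added = Melanotan II challenge after compound preincubation | dosing = one concentration, 6.5 µM nominal | incubation = compound 30 min, challenge 1 h, detection 1 h | measured by = TR-FRET with Eu-cAMP and labeled anti-cAMP, 671 nm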
MC4R barr agon: MC4R agonists recruiting beta-arrestin, primary screen, cell-based, luminescence, agonist arm of biased-ligand search; Melanocortin receptor 4 (Homo sapiens), P32245; activation, % at 8.9 µM; U2OS MC4R beta-arrestin complementation; percent of melanotan II response, DMSO zero; actives 0.98% (n = 360,000);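 active means activation above a per-plate cutoff, the mean activation of sample wells on that plate plus 3 SD, cut at about 8% in these data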
Exocytosis inh: LAMP-1 surface exposure blockers, TALL-104 cells – cell-based, flow cytometry, MLPCN library, primary screen; TALL-104 LAMP-1 surface exposure; cells stimulated with thapsigargin and PMA; inhibition, % at 10 µM; actives 0.66% (n = 360,000); AID 651702, 2012;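 active means inhibition above about 55%, limit read from the data; inconclusive means no clear call, values can overlap the other calls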
An asterisk follows results filed as active; i = inactive; ? = inconclusive; / = not tested or not shown; + = active, no number.

SMILES | Myeloid diff 2 | EBI2 antag | MC4R antagonist | MC4R barr agon | Exocytosis inh
Cc1cc2nc(C3CCCCC3)c(Cc3ccccc3)n2c(C)c1Br | i | -4.9 | / | / | -0.7
O=C(c1ccc(Cl)cc1)c1cnc(-c2ccccc2)s1 | i | 2.7 | 3.8 | -2.1 | 2.4
Cc1ccc(C2CC(c3cccs3)=NN2C(=O)CSc2nc(=O)n3cc(C)ccc3n2)cc1 (stereo not drawn) | + | 41.0 | -14.2 | -3.8 | 1.7
COC(=O)c1ccccc1NS(=O)(=O)c1ccc(F)cc1 | i | -5.2 | -1.8 | -0.4 | -2.1
CNC(=O)c1ccsc1NC(=O)C1CCCN1S(=O)(=O)c1cccs1 (stereo not drawn) | i | -3.9 | -2.7 | -2.2 | 1.4
CC1CCc2nc(NC(=O)CN3CCN(Cc4ccc5c(c4)OCO5)CC3)sc2C1 (stereo not drawn) | i | 1.5 | 19.5 | 9.3* | 3.0
CCCN1CCc2c(sc(NC(=O)c3ccc(S(=O)(=O)N4CCCC4)cc3)c2C(N)=O)C1 | + | -21.9 | 14.5 | -0.3 | 4.1
O=C(O)c1ccc(NC2=C/C(=N/S(=O)(=O)c3ccccc3)c3ccccc3C2=O)cc1 | i | 13.7 | -15.6 | -3.2 | 58.5*
Brc1ccc(C=Nc2ccc(Nc3ccccc3)cc2)s1 | + | 11.7 | -4.8 | -1.4 | 3.3
CC1CC2(CCCC2)N(C(=O)c2ccccc2)Cc2ccccc21 (stereo not drawn) | i | 9.8 | 2.2 | 0.9 | 2.2
CCN(CC)c1ccc(/C=C2\C(=N)N3N=C(CC(=O)N4CCOCC4)SC3=NC2=O)cc1 | + | 9.5 | 6.8 | -2.6 | 0.5
C[C@H](CO)N1C[C@H](C)[C@@H](CN(C)Cc2ccc(C(=O)O)cc2)Oc2ncc(-c3ccc(C(=O)N(C)C)cc3)cc2C1=O | i | -2.1 | -3.5 | -0.5 | -0.5
CCOc1ccc(C(=O)Nc2ncccc2Cl)cc1 | i | 8.2 | 4.0 | 1.0 | -14.8
CC(C)(C)C(=O)NC(=S)NNC(=O)c1ccc(-c2ccccc2)cc1 | + | 17.6 | -5.2 | -10.6 | 0.6
Cc1cc(NCC2CCCCC2)nc2ccccc12 | + | 8.4 | 0.8 | -0.7 | 19.7
Cc1cc(C)c2c(c1)/C(=C/C(=O)c1ccc(Br)s1)C(=O)N2 | i | 73.5* | 12.5 | -0.5 | 10.9
CCOc1ccc(C(=O)Nc2ccc(Cl)cn2)cc1Cl | i | 0.2 | -1.0 | 8.3* | -0.8
Nc1nc(-c2ccc(Cl)cc2)cc(C(F)(F)F)n1 | i | 0.4 | -7.2 | 4.3 | 1.6
COc1ccccc1NC(=O)c1cc2cc(Br)ccc2oc1=N | i | 28.6 | -6.3 | 8.3* | 23.9
COc1ccc(OC)c(NC(=O)NNC(=O)COc2ccc([N+](=O)[O-])cc2)c1 | i | 9.1 | 4.6 | -1.9 | -0.2
COc1ccc(NC(=O)/C(C#N)=C/c2ncc([N+](=O)[O-])n2C)c(OC)c1 | i | 7.2 | -12.7 | -1.5 | 97.0*
CCOC(=O)c1c(C)[nH]c(C(=O)NCCc2ccc(OC)c(OC)c2)c1C | i | 0.9 | 23.5 | 1.4 | 0.2
COc1ccc(S(=O)(=O)N(C)C[C@@H]2Oc3cc(Br)ccc3S(=O)(=O)N([C@H](C)CO)C[C@@H]2C)cc1 | i | 12.3 | 3.1 | -1.4 | -5.1
O=C1C(=O)c2c(C(=O)c3ccccc3)coc2-c2ccccc21 | ? | 4.6 | -16.4 | 8.7* | 92.2*
Cc1[nH]n(-c2nc(-c3ccc(Cl)cc3)cs2)c(=O)c1N=Nc1ccc(O)cc1 | / | 51.2* | 5.9 | -2.5 | 2.5
SMILES | Myeloid diff 2 | EBI2 antag | MC4R antagonist | MC4R barr agon | Exocytosis inh
CN(c1ccc(C(=O)N2CCN(Cc3ccccc3)CC2)cc1)S(=O)(=O)c1ccccc1 | + | 7.9 | 0.5 | 0.2 | 11.4
COc1ccccc1C1CCN(C(=O)c2cccc([N+](=O)[O-])c2)CC1 | i | 18.1 | 4.2 | -3.7 | 1.6
CC(=O)Cc1cc(O)c2ccccc2c1OC(=O)c1ccc(Br)cc1 | + | 5.8 | -1.2 | 16.9* | 4.5
C[C@H](CO)N1C[C@H](C)[C@@H](CN(C)S(=O)(=O)c2ccc3ccccc3c2)OCc2cnnn2CCCC1=O | + | -1.5 | 0.1 | 3.6 | 0.8
Cc1nc(NC(=O)c2ccccc2)sc1-c1cc(C(=O)O)nn1Cc1ccccc1 | i | 1.2 | 0.3 | -1.9 | -1.4
C[C@H]1CN([C@@H](C)CO)C(=O)c2cc(Br)cnc2O[C@H]1CN(C)C(=O)Cc1ccccn1 | i | 0.2 | 15.4 | 2.0 | 0.0
O=C(NC1CCN(Cc2ccccc2)CC1)C1CCN(S(=O)(=O)c2cccc3cccnc23)CC1 | i | -3.5 | -0.1 | -0.1 | 2.9
C=C(C)C(O)CC/C(C)=C/Cc1c(O)ccc(C(=O)/C=C/c2ccc(O)cc2)c1O (stereo not drawn) | i | 28.6 | 11.1 | 9.6* | 12.8
Cc1ccc(S(=O)(=O)n2nc(OC(=O)c3c(F)cccc3Cl)cc2N)cc1 | i | -1.1 | 13.4 | -2.1 | 78.0*
Cc1ccc(CSCCC(=O)NCCc2ccc(Cl)cc2)cc1 | i | 12.6 | 7.7 | 8.6* | 1.5
COc1cc(-c2ccc3c(=O)c4ccccc4n(C)c3c2)cc(OC)c1OC | ? | -37.6 | 8.3 | -0.4 | 10.3
Cc1ccc(OCCN2C(=O)C(=O)c3cc(C)ccc32)cc1 | / | 15.8 | -12.6 | -2.0 | 71.7*
COC1=C(OC)C(=O)C(Sc2ccc3ccccc3c2)=CC1=O | / | -1.1 | 6.7 | -3.4 | 85.7*
Cc1ccc(OCC(O)Cn2c(N3CCCCC3)nc3c2c(=O)[nH]c(=O)n3C)cc1C (stereo not drawn) | i | -4.2 | 0.8 | 0.7 | -8.2
C/C(=N\Nc1ccc2nncn2n1)c1ccc(Br)s1 | i | 2.3 | -3.2 | -1.0 | 2.9
COCCCNC(=S)N1CCN(S(C)(=O)=O)CC1 | i | -5.3 | 3.3 | 0.4 | -4.6
FC(F)(F)c1ccc(NC(=S)NC2CCCCC2)cc1 | + | -7.2 | 0.8 | 4.5 | -0.1
CCc1nnc(NC(=O)CSc2nccn2-c2cccc(C)c2)s1 | + | -8.5 | 4.7 | 1.3 | -3.8
C/C(=N\Nc1nc2ccccc2[nH]1)c1ccc([N+](=O)[O-])cc1 | i | 9.6 | -3.2 | 9.5* | 5.1
Cc1ccc2[nH]c3c(NCc4ccco4)ncnc3c2c1 | i | 4.7 | 5.5 | -0.9 | 0.1
CC1(C)C(=O)Nc2ccccc2N1C(=O)COc1ccccc1C#N | ? | 7.8 | -0.8 | -1.9 | -2.0
O=C(Nc1ccc(Oc2ccccc2)nc1)[C@H]1O[C@@H](n2ccc(=O)[nH]c2=O)[C@H](O)[C@@H]1O | i | -4.1 | / | / | 4.1
